# Reference: ChEMBL document CHEMBL4014345, “Development of Selective Clk1 and -4 Inhibitors for Cellular Depletion of Cancer-Relevant Proteins” (J Med Chem, 2017)
# Calls of active or inactive are those of the source. The rule behind the calls is not given here.
# Assays:
# [1] = target: T1, Dual specificity protein kinase CLK1 (Homo sapiens, UniProt P49759); assay: Inhibition of recombinant human GST-tagged Clk1 expressed in Escherichia coli using RS repeat substrate peptide after 15 mins in presence of [gamma-32]-ATP
# Target sequence in this assay (P49759 whole entry): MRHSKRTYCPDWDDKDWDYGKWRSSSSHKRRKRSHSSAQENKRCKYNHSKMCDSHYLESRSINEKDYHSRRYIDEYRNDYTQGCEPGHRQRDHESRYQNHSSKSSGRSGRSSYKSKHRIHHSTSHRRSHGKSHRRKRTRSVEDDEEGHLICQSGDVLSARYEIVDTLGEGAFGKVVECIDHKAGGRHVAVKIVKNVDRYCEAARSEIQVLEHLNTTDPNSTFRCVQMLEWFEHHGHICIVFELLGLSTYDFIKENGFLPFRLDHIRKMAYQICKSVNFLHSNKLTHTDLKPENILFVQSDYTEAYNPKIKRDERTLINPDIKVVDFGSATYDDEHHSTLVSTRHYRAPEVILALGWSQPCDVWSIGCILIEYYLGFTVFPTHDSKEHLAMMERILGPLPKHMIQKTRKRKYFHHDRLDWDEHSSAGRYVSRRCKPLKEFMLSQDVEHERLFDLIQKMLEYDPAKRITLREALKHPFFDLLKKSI
# [2] = Cytotoxicity against HEK293 cells assessed as growth inhibition; format: cell-based; conditions: human
# In short: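 Cytotoxicity was tested in proliferating HEK293 cells with GI50 as the read-out. Data are the mean of at least two independent experiments.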
# T-24 [3] = assay: Cytotoxicity against human T24 cells assessed as growth inhibition after 5 days by MTT assay; format: functional; conditions: T-24, 120 h
# In short: (§1)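 They were seeded at 5000 cells per well onto compound or DMSO (0.2% final). Plates were kept 5 days at 37 °C in 5% CO2 with no medium change, then read by MTT.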
# [4] = target: T2, Dual specificity protein kinase CLK1/CLK4 (Homo sapiens, UniProt Q9HAZ1+P49759); assay: Inhibition of CLK1/4 in human MDA-MB-231 cells assessed as down regulation of S6 kinase expression at 2.5 uM after 3 days by Western blot analysis relative to control; format: cell-based
# In short: (§2)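 T24 or MDA-MB-231 cells were grown in DMEM to 70% confluency. The medium was replaced with compound diluted in DMEM, and cells were kept 3 days. Total protein was immunoblotted with monoclonal antibodies in 3% BSA/PBS against EGFR, p70S6K α, PARP-1, ERK2, HDAC1, CD44, PCNA and GRP94.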
# [5] = target: Dual specificity protein kinase CLK4 (Mus musculus, UniProt O35493); assay: Inhibition of recombinant GST-tagged mouse CLK4 using GRSRSRSRSRSR as substrate after 30 mins in presence of [gamma-32P]-ATP by scintillation counting method
# [6] = target: Dual specificity protein kinase CLK2 (Mus musculus) (UniProt O35491); assay: Inhibition of recombinant GST-tagged mouse CLK2 using GRSRSRSRSRSR as substrate at 1 uM after 30 mins in presence of [gamma-32P]-ATP by scintillation counting method
# MDA-MB-231 [7] = assay: Down regulation of CD44 expression in human MDA-MB-231 cells at 2.5 to 20 uM after 3 days by Western blot analysis; format: functional, cell-based; in short: as §2
# [8] = target: Dual specificity protein kinase CLK2 (Mus musculus, UniProt O35491); assay: Inhibition of recombinant GST-tagged mouse CLK2 using GRSRSRSRSRSR as substrate after 30 mins in presence of [gamma-32P]-ATP by scintillation counting method
# [9] = target: T2, Dual specificity protein kinase CLK1/CLK4; assay: Inhibition of CLK1/4 in human T24 cells assessed as down regulation of HDAC1 expression at 1.25 uM after 3 days by Western blot analysis relative to control; format: cell-based; in short: as §2
# HepG2 = assay: Cytotoxicity against human HepG2 cells assessed as growth inhibition after 5 days by MTT assay; format: functional; conditions: HepG2, 120 h; in short: as §1
# [10] = target: T2, Dual specificity protein kinase CLK1/CLK4; assay: Inhibition of CLK1/4 in human T24 cells assessed as down regulation of EGFR expression at 10 uM after 3 days by Western blot analysis relative to control; format: cell-based; in short: as §2
# T-24 [11] = assay: Down regulation of GRP94 expression in human T24 cells at 1.25 to 10 uM after 3 days by Western blot analysis; format: functional, cell-based; in short: as §2
# [12] = target: T1, Dual specificity protein kinase CLK1; assay: Inhibition of recombinant human GST-tagged Clk1 expressed in Escherichia coli at 100 nM using RS repeat substrate peptide after 15 mins in presence of [gamma-32]-ATP
# Target sequence in this assay (P49759 whole entry, looked up): as the sequence (P49759 whole entry) above
# MDA-MB-231 [13] = assay: Down regulation of ERK2 expression in human MDA-MB-231 cells at 2.5 to 20 uM after 3 days by Western blot analysis; format: functional, cell-based; in short: as §2
# T-24 [14] = assay: Down regulation of PARP1 expression in human T24 cells at 1.25 to 10 uM after 3 days by Western blot analysis; format: functional, cell-based; in short: as §2
# MDA-MB-231 [15] = assay: Down regulation of PARP1 expression in human MDA-MB-231 cells at 2.5 to 20 uM after 3 days by Western blot analysis; format: functional, cell-based; in short: as §2
# T-24 [16] = assay: Down regulation of ERK2 expression in human T24 cells at 1.25 to 10 uM after 3 days by Western blot analysis; format: functional, cell-based; in short: as §2
# [17] = target: Dual specificity protein kinase CLK3 (Mus musculus) (UniProt O35492); assay: Inhibition of recombinant GST-tagged mouse CLK3 using GRSRSRSRSRSR as substrate at 1 uM after 30 mins in presence of [gamma-32P]-ATP by scintillation counting method
# [18] = target: T3, Dual specificity tyrosine-phosphorylation-regulated kinase 1B (Homo sapiens, UniProt Q9Y463); assay: Inhibition of full length recombinant GST-tagged human DYRK1B expressed in baculovirus using KKISGRLSPIMTEQ-NH2 as substrate at 1 uM after 15 mins
# Target sequence in this assay (Q9Y463 whole entry, looked up): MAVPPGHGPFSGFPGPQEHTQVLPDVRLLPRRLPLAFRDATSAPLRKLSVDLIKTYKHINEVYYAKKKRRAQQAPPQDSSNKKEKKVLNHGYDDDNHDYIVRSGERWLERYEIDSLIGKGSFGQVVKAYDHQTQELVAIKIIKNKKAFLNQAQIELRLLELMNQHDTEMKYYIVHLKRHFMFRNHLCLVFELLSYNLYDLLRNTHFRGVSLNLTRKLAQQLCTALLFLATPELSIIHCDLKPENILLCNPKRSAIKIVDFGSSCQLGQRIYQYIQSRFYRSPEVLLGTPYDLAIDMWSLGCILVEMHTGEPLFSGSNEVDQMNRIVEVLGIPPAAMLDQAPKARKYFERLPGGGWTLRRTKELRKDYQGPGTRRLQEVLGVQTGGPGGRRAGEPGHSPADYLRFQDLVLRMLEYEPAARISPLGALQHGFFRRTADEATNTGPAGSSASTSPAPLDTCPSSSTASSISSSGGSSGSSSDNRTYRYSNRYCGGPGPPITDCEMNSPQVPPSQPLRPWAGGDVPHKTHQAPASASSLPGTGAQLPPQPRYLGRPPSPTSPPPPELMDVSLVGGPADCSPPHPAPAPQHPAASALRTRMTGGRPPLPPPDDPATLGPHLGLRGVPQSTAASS
# [19] = target: T2, Dual specificity protein kinase CLK1/CLK4; assay: Inhibition of CLK1/4 in human MDA-MB-231 cells assessed as down regulation of S6 kinase expression at 20 uM after 3 days by Western blot analysis relative to control; format: cell-based; in short: as §2
# [20] = target: SRSF protein kinase 1 (Homo sapiens) (UniProt Q96SB4); assay: Inhibition of SRPK1 (unknown origin) at 1 uM
# In short: (§3)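 Tested in a commercial kinase profiling panel at an ATP concentration of 100 μM. Data are the mean of duplicates that differed by less than 7%.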
# [21] = target: T2, Dual specificity protein kinase CLK1/CLK4; assay: Inhibition of CLK1/4 in human T24 cells assessed as down regulation of EGFR expression after 3 days by Western blot analysis; format: cell-based; in short: as §2
# [22] = target: SRSF protein kinase 2 (Homo sapiens) (UniProt P78362); assay: Inhibition of SRPK2 (unknown origin) at 1 uM; in short: as §3
# [23] = target: Dual specificity tyrosine-phosphorylation-regulated kinase 4 (Homo sapiens) (UniProt Q9NR20); assay: Inhibition of DYRK4 (unknown origin) using KKISGRLSPIMTEQ-NH2 as substrate at 1 uM after 15 mins in presence of [gamma-32P]-ATP
# [24] = target: T2, Dual specificity protein kinase CLK1/CLK4; assay: Inhibition of CLK1/4 in human HepG2 cells assessed as down regulation of S6 kinase expression at 20 uM after 3 days by Western blot analysis relative to control; format: cell-based
# In short: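 HepG2 cells were grown in DMEM to 70% confluency, then the medium was replaced with compound diluted in DMEM. After 3 days, total protein was immunoblotted with monoclonal antibodies including HDAC1 and p70S6K.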
# MDA-MB-231 [25] = assay: Down regulation of GRP94 expression in human MDA-MB-231 cells at 2.5 to 20 uM after 3 days by Western blot analysis; format: functional, cell-based; in short: as §2
# [26] = target: T3, Dual specificity tyrosine-phosphorylation-regulated kinase 1B; assay: Inhibition of full length recombinant GST-tagged human DYRK1B expressed in baculovirus using KKISGRLSPIMTEQ-NH2 as substrate after 15 mins
# Target sequence in this assay (Q9Y463 whole entry): as the sequence (Q9Y463 whole entry, looked up) above
# [27] = target: T2, Dual specificity protein kinase CLK1/CLK4; assay: Inhibition of CLK1/4 in human MDA-MB-231 cells assessed as down regulation of EGFR expression after 3 days by Western blot analysis; format: cell-based; in short: as §2
# [28] = target: T2, Dual specificity protein kinase CLK1/CLK4; assay: Inhibition of CLK1/4 in human T24 cells assessed as down regulation of HDAC1 expression at 10 uM after 3 days by Western blot analysis relative to control; format: cell-based; in short: as §2
# [29] = target: Dual specificity tyrosine-phosphorylation-regulated kinase 1A (Homo sapiens, UniProt Q13627); assay: Inhibition of N-terminal His6-tagged recombinant human Dyrk1A expressed in Escherichia coli BL21 (DE3) using KKISGRLSPIMTEQ-NH2 as substrate after 15 mins in presence of [gamma-32]-ATP
# Chain of SRSF protein kinase 2 (Homo sapiens) (P78362 whole entry, looked up): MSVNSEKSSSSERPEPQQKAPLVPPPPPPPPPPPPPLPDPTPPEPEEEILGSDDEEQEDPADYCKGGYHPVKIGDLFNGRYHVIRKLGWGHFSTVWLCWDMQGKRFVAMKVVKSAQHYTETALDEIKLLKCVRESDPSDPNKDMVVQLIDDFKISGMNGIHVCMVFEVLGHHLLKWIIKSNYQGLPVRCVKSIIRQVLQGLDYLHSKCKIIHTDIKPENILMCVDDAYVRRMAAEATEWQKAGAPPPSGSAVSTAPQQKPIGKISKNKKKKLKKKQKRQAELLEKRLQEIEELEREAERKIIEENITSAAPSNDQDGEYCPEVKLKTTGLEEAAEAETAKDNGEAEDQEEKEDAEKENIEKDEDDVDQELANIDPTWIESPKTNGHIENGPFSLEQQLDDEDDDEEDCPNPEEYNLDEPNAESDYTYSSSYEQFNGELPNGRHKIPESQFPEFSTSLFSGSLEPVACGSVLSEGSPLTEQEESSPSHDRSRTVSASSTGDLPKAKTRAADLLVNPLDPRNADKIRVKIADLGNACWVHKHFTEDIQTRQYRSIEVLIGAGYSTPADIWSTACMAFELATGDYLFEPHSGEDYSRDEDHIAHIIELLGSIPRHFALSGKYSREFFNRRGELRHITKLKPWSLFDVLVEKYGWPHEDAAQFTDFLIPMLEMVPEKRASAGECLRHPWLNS
# Chain of Dual specificity tyrosine-phosphorylation-regulated kinase 4 (Homo sapiens) (Q9NR20 whole entry): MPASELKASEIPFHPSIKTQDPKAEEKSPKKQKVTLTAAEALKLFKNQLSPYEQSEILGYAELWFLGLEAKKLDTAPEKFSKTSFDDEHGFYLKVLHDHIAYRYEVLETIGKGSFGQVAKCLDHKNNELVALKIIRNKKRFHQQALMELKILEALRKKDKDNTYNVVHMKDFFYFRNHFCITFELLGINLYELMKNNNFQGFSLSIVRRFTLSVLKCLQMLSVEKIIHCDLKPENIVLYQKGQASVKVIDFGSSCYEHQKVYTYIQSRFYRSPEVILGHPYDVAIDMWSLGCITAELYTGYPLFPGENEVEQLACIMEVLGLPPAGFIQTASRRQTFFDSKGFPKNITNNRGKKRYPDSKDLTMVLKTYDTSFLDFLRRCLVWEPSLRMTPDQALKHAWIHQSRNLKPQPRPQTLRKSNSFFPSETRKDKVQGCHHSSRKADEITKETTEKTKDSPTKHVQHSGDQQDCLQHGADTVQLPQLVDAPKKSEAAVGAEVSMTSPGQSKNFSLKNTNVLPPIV
# Chain of Dual specificity protein kinase CLK2 (O35491 whole entry): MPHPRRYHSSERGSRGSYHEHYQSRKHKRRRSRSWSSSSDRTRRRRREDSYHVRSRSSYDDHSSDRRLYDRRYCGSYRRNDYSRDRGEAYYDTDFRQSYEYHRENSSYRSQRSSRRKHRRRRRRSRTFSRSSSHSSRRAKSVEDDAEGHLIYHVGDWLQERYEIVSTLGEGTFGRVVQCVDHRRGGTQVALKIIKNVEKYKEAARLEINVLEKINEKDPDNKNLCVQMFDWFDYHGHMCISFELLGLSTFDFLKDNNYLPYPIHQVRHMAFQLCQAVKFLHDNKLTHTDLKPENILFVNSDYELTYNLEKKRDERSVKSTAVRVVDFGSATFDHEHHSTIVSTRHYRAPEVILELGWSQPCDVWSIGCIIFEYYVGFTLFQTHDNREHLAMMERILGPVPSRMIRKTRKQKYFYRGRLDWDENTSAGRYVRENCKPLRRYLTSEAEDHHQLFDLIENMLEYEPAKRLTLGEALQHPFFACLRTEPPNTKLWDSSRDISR
# Chain of Dual specificity protein kinase CLK2 (Mus musculus) (O35491 whole entry, looked up): as the sequence (O35491 whole entry) above
# Chain of Dual specificity protein kinase CLK3 (Mus musculus) (O35492 whole entry): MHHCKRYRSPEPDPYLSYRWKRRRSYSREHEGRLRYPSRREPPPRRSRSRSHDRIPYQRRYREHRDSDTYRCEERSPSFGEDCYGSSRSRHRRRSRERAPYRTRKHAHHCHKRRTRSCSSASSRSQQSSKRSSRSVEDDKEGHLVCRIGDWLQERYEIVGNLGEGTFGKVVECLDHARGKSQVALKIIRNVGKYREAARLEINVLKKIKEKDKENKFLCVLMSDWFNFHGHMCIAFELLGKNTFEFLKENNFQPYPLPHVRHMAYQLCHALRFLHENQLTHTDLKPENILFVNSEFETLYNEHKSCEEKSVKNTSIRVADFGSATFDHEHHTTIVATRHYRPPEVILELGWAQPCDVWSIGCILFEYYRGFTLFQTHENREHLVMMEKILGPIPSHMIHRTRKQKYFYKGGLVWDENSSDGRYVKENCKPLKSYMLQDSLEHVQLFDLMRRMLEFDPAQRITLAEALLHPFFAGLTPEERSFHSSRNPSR
# Chain of SRSF protein kinase 1 (Homo sapiens) (Q96SB4 whole entry): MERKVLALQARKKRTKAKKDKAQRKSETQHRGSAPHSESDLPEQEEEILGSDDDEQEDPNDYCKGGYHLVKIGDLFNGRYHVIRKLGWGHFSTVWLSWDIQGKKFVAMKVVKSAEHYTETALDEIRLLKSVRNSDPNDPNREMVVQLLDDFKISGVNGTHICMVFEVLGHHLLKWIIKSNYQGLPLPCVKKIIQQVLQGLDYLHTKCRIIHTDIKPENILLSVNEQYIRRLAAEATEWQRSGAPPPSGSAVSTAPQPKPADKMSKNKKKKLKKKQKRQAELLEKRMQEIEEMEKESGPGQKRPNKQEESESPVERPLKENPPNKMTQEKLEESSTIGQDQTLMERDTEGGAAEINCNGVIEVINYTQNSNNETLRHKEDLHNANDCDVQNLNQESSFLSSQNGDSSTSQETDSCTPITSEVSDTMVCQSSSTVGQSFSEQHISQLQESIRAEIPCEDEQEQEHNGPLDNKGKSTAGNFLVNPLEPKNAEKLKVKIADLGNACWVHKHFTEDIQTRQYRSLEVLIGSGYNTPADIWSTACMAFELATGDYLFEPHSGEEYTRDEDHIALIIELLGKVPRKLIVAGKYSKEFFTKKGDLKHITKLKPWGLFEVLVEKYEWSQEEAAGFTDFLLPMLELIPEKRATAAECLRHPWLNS
compound,measurement,setting,value
COc1ccc2sc(C(=O)N(C)Cc3cccc(F)c3)cc2c1,IC50,[1],6.9 to 7 nM
same,GI50,[2],> 30000 nM
same,GI50,T-24 [3],600 nM
same,inhibition,[4],12.1%
same,IC50,[5],2.3 nM
same,inhibition,[6],86%
same,Activity,MDA-MB-231 [7],inactive
same,IC50,[8],19.1 nM
same,inhibition,[9],13.6%
same,GI50,HepG2,2800 nM
same,inhibition,[10],59.7%
same,Activity,T-24 [11],inactive
same,inhibition,[12],80%
same,Activity,MDA-MB-231 [13],inactive
same,Activity,T-24 [14],inactive
same,Activity,MDA-MB-231 [15],inactive
same,Activity,T-24 [16],inactive
same,inhibition,[17],58%
same,inhibition,[18],77%
same,inhibition,[19],41.4%
same,inhibition,[20],2%
same,IC50,[21],2200 nM
same,inhibition,[21],Dose-dependent effect
same,inhibition,[22],7%
same,inhibition,[23],inactive
same,inhibition,[24],44%
same,Activity,MDA-MB-231 [25],inactive
same,IC50,[26],206 nM
same,IC50,[27],4200 nM
same,inhibition,[28],50.2%
same,IC50,[29],340 nM
